Rev-erbA mod: modulators of human Rev-erb alpha DNA binding; 0.79% of 370,000 active; activity, % at 10 µM; Rev-erbα–FITC-DNA binding, fluorescence polarization, 90 min; AID 1259318; P20393;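 active means activity above about 14%, limit read from the data; passing the limit was not always enough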;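 further: 0% = DMSO wells with 35 nM protein and 100% = DMSO wells with 750 nM protein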
Target sequence (P20393 whole entry, looked up): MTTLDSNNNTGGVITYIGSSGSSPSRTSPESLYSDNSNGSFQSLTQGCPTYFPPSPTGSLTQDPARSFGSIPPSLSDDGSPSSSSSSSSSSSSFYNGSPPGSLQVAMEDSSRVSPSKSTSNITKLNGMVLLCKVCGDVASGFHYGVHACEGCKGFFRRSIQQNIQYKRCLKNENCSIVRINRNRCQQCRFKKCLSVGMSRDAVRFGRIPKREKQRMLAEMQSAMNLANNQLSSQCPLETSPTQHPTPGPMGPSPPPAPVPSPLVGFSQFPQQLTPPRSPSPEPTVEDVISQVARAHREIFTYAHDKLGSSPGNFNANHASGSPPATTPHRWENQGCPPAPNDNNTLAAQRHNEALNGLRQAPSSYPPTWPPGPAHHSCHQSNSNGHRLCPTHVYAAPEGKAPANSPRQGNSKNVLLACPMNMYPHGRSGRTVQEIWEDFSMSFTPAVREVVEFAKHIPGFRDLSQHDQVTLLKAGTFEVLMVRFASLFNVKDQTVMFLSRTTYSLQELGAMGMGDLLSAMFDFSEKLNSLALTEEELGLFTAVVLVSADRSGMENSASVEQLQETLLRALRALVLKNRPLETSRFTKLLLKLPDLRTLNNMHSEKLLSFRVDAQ
NR2E3 ag-1: agonists of human NR2E3 nuclear receptor; 0.35% of 360,000 active; Q9Y5X4; AID 602229; CHO-S Gal4-NCOR/VP16-NR2E3 two-hybrid, luciferase; inhibition of corepressor binding, % at 3.98 µM;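 active means inhibition above the mean of all tested compounds plus 3 SD, cut at about 70% in these data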;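 further: 0% = DMSO with NR2E3 transfected cells and 100% = cells lacking NR2E3 construct; higher means lower luciferase signal from less NR2E3 corepressor binding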
PG9 binder: binds the HIV-1 gp120 antibody PG9; inhibition, % at 6.7 µM; 0.43% of 360,000 active; TR-FRET gp120-PG9 antibody binding; in the data active means inhibition above about 8.5%
NR2E3 ag-2: NR2E3 (human) agonism | inhibition of corepressor binding, % at 4.78 µM | Q9Y5X4 | AID 2300 | 0.12% of 320,000 active | GST-NR2E3/biotin-RetCOR TR-FRET, 1536-well;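 active means percent inhibition above the cutoff of mean plus 3 SD of all tested compounds, set per screening campaign, cut at about 20% in these data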;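 further: 0% = DMSO wells and 100% = biotin wells as full block of FRET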
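Test system: GST-NR2E3 and biotin-RetCOR proteins | Quantity: 1.35 nM GST-tagged NR2E3 final | Medium: Tris pH 7.5 | Also added: 7 nM biotin-RetCOR | Dosing: Compound at 4.8 µM, single dose | Timing: 5 h at 4 °C | Detection: Time-resolved FRET | Read-out basis: Percent inhibition | Benchmarks: Biotin wells as high control, 0.6% DMSO wells as low control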
rCAG RNA binder: binds r(CAG) RNA repeats | r(CAG) RNA repeat, TO-PRO-1 dye displacement fluorescence | AID 651821 | 1.3% of 370,000 active | inhibition, % at 3 µM;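 active means inhibition above the plate cutoff, the mean of all test compounds on that plate plus 3 SD, cut at about 35% in these data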;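 further: 0% = DMSO alone and 100% = 100 µM mitoxantrone as full dye displacement; higher means more dye released from RNA so lower well fluorescence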
PG9 bind confirm: confirmation of small molecules binding HIV-1 gp120 antibody PG9; TR-FRET PG9 antibody binding, biochemical; shares compounds with PG9 binder; AID 651571; inhibition, % at 6.7 µM; 90% of 1,500 active; in the data active means inhibition above about 9%
PGV04 counter: PGV04 control antibody binding, counter-screen; inhibition, % at 6.7 µM; AID 651604; shares compounds with PG9 binder; 95% of 1,500 active; TR-FRET PGV04 antibody-gp120 binding, biochemical; in the data active means inhibition above about 9.5%
Active calls of the source: *; / = not tested or not shown. A selection: hits, their analogues and other compounds. The true share with any hit is near 2.6%.

SMILES	Rev-erbA mod	NR2E3 ag-1	PG9 binder	NR2E3 ag-2	rCAG RNA binder	PG9 bind confirm	PGV04 counter
CCn1c(-c2ccsc2)nc2c1c(=O)[nH]c(=O)n2Cc1ccccc1	10	11	22*	-2	3	39*	54*
COC(=O)C1(C)CCc2cc(OC)ccc2C1=O (stereo not given)	3	-16	1	0	-2	/	/
CN(C)S(=O)(=O)N1CCN(CC(O)COc2ccc3cc(Br)ccc3c2)CC1 (stereo not given)	1	23	1	5	-4	/	/
CCOC(=O)c1ccc(NC(=O)c2nc[nH]c2C(=O)NC[C@H](C)O)cc1	-3	-8	0	/	-1	/	/
C[C@H]1CN([C@@H](C)CO)C(=O)c2c(c3ccccc3n2C)-c2ccccc2CO[C@H]1CN(C)C(=O)Nc1cccc(F)c1	2	/	-2	/	9	/	/
CCOc1ccc(/C=N/NC(=O)Cc2ccccc2)cc1CN1CC2CC(C1)c1cccc(=O)n1C2 (stereo not given)	3	-19	0	2	2	/	/
Cc1ccc(Oc2ccc(S(=O)(=O)Nc3ccc(C(=O)O)cc3)cc2)cc1	5	-14	0	0	13	/	/
O=C(Nc1cccc(-c2csc(Nc3ccc(Cl)cc3)n2)c1)c1ccccc1	4	-60	1	4	24	/	/
COc1ccc2c(Cl)c(C(N)=O)sc2c1	5	-63	18*	-1	0	26*	35*
O=C(Nc1nc(=O)c2ccccc2s1)c1ccccc1	23	-31	29*	5	3	51*	69*
O=C(NC1CCSc2ccccc21)c1ccc(C(F)(F)F)cc1 (stereo not given)	3	-3	11*	6	-4	11*	18*
CC(C)Oc1ccc(C2C(C(=O)c3ccco3)=C(O)C(=O)N2Cc2cccnc2)cc1 (stereo not given)	5	-41	9.3*	4	4	15*	19*
COc1cccc(NS(=O)(=O)c2ccc3c(c2)CCCN3C(C)=O)c1	1	22	0	0	-4	/	/
CCSc1nnc(NC(=O)COc2ccc3ccccc3c2)s1	9	8	14*	5	5	20*	35*
CC(=O)c1cccc(NC(=O)CCc2nnc3ccc(NCc4ccc5c(c4)OCO5)nn23)c1	13	-11	19*	-4	-1	23*	27*
CC(=O)NCCC(=O)Nc1sc2c(c1-c1nc3ccccc3[nH]1)CCCC2	1	-35	-1	4	13	/	/
O=C(Cn1cnc2ccccc2c1=O)Nc1nc2ccccc2s1	3	14	18*	5	0	21*	28*
CCCCn1c(NC(=O)c2ccco2)c(S(=O)(=O)c2ccc(C)cc2)c2nc3ccccc3nc21	-5	-18	18*	/	59*	21*	25*
C[C@@H]1CN([C@H](C)CO)C(=O)c2ccccc2-c2ccccc2CO[C@@H]1CN(C)C(=O)Nc1ccccc1	3	/	-1	/	1	/	/
Cc1ccc(-n2nc3c(c2NC(=O)c2ccccc2Br)CS(=O)C3)cc1 (stereo not given)	-2	-9	8.8*	2	2	8	15*
N=c1c2c(ccn1CCCc1ccccc1)Oc1ccc3ccccc3c1C2c1ccccc1 (stereo not given)	9	/	/	/	/	/	/
Cc1nc2c(sc3nc(N4CCOCC4)c4c(c32)CC(C)(C)OC4)c(-c2ccccc2)c1C(=O)O	5	-17	16*	15	2	26*	32*
CC(C)(C)c1ccc(S(=O)(=O)N2CCN(C(=O)C(=O)c3cccc(C(F)(F)F)c3)CC2)cc1	-5	/	-1	/	3	/	/
Cc1ccc(Cc2c(-c3cccc(Br)c3)nc3cc(C)c(Br)c(C)n23)cc1	6	-14	-1	/	3	/	/
O=C(COC(=O)COc1ccccc1)NC1CCS(=O)(=O)C1 (stereo not given)	-4	-11	1	/	2	/	/
SMILES	Rev-erbA mod	NR2E3 ag-1	PG9 binder	NR2E3 ag-2	rCAG RNA binder	PG9 bind confirm	PGV04 counter
Cc1ccc(S(=O)(=O)N2[C@@H](c3cccc(Cl)c3)C(C(=O)OC(C)(C)C)=CC[C@H]2c2cccc(Cl)c2)cc1	7	3	-1	/	1	/	/
CCn1c(CNC(=O)c2ccccc2Cl)cc2ccccc21	7	-48	10*	5	0	24*	35*
O=C(CSc1nc2nc(-c3cccs3)cc(C(F)(F)F)c2c(=O)[nH]1)Nc1ccc(F)c(F)c1	-7	-13	17*	10	68*	20*	28*
CCc1nnc(NC(=O)Cc2ccc(OCc3c(C)noc3C)cc2)s1	10	-33	19*	-1	1	19*	42*
Cc1cc(O)ccc1C1(c2ccc(O)cc2C)OC(=O)c2ccccc21	5	-3	0	2	2	/	/
O=C(Cn1nnc(-c2ccccc2Cl)n1)NCc1ccc2c(c1)OCO2	0	1	10*	16	4	11*	14*
CCOC(=O)C1=C(CSc2nc3c(cc2C#N)CN(C)CC3)OC(N)=C(C#N)C1c1ccccc1 (stereo not given)	5	-8	-1	4	23	/	/
Cc1cc(C)cc(NC(=O)C2CCN(S(=O)(=O)c3ccc4[nH]c(=O)ccc4c3)CC2)c1	6	-18	13*	1	10	16*	30*
COc1ccccc1OCC(=O)Nc1ccc(NC(=O)COc2ccccc2OC)cc1	-3	21	2	4	3	/	/
O=C1C=Cc2cccc3ccc(O)c1c23	-6	-18	16*	/	4	20*	26*
Cc1noc(C)c1-c1ccc(C(=O)NC2CCCCC2)c2occc12	6	-28	1	/	-1	/	/
CCc1c(C)sc(NC(=O)c2ccoc2C)c1C(N)=O	-1	-46	-1	1	5	/	/
COc1ccc(C2=NS(=O)(=O)N(C)C(C(=O)Nc3ccc4c(c3)OCO4)=C2)cc1	3	28	1	1	7	/	/
CCCCn1c(NC(=O)c2ccc(Br)o2)c(S(=O)(=O)c2ccccc2)c2nc3ccccc3nc21	-9	8	14*	7	8	18*	24*
Cc1ccc(S(=O)(=O)NCC(=O)N2CCN(c3ccccn3)CC2)s1	-8	/	/	/	0	/	/
Cc1cc(NC(=O)CSc2nc(-c3cccs3)cc(C(F)(F)F)n2)no1	10	-25	24*	0	-1	34*	43*
CSc1nc(SCC(=O)NCc2ccco2)c2c3c(sc2n1)COC(C)(C)C3	-2	-15	-1	6	20	/	/
Cc1sc2nc(SCC(=O)Nc3ccccc3F)[nH]c(=O)c2c1C	11	-27	8.7*	-2	2	21*	34*
Cc1ccc(C(=O)C2=C(O)C(=O)N(c3ncccn3)C2c2ccc(F)cc2)o1 (stereo not given)	6	18	16*	5	0	18*	27*

High-throughput results from PubChem.
